Where “and” joins values, the source holds several entries; their conditions need not be identical. Identical values can stand only once.
Experiments:
[1] = tested on: Mus musculus; assay: Compound was evaluated for anticonvulsant activity against subcutaneous pentylenetetrazole-induced convulsions after 4 hr; E indicates no activity at 30 mg/kg.; format: functional, organism-based; parameters: dose 30 mg/kg
Outline: (§1)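 Male Carworth Farms number-one mice were dosed ip in 30% PEG 400, at 30, 100 or 300 mg/kg (sometimes 600 mg/kg). Pentylenetetrazole, 85 mg/kg as a 0.5% solution, was injected subcutaneously in the posterior midline. Protection meant no episode of clonic spasms lasting at least 5 s during a 30-min observation period.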

[2] = tested on: Mus musculus; assay: Compound was evaluated for toxicity by rotarod assay method after 30 minutes at a dose of 600 mg/kg; format: organism-based; parameters: dose 600 mg/kg; conditions: in vivo, 0.5 h
Outline: (§2)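 Male Carworth Farms number-one mice received test compound intraperitoneally in 30% polyethylene glycol 400 at 30, 100 and 300 mg/kg, with 600 mg/kg in some cases. Neurological deficit was read at 30 min or 4 h after dosing on a 1-in.-diameter knurled plastic rod turning at 6 rpm. Toxicity was scored as failure to stay on the rod for 1 min.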

[3] = tested on: Mus musculus; assay: Compound was evaluated for toxicity by rotarod assay method after 4 hr; E indicates no activity at 30 mg/kg.; format: organism-based; parameters: dose 30 mg/kg; conditions: in vivo; outline: as §2
[4] = tested on: Mus musculus; assay: Compound was evaluated for anticonvulsant activity against subcutaneous pentylenetetrazole-induced convulsions after 30 minutes; E indicates no activity at 30 mg/kg.; format: functional, organism-based; parameters: dose 30 mg/kg; outline: as §1
[5] = tested on: Mus musculus; assay: Compound was evaluated for anticonvulsant activity against maximal electric shock (MES) induced convulsions after 4 hr; E indicates no activity at 30 mg/kg.; format: functional, organism-based; parameters: dose 30 mg/kg
[6] = tested on: Mus musculus; assay: Compound was evaluated for anticonvulsant activity against maximal electric shock (MES) induced convulsions after 30 minutes at a dose of 300 mg/kg; format: functional
[7] = Lethal dose was evaluated in mice; format: toxicity, organism-based; conditions: mouse, in vivo
[8] = organism: Mus musculus; assay: Hypnotic dose was evaluated in mice; format: functional
[9] = Protective index is the ratio of TD50 to ED50; format: ADME
Outline: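 Protective index was calculated as rotorod TD50 divided by anti-MES ED50. Both were graphical median doses from ip dosing in 30% PEG 400 in male Carworth Farms mice.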

[10] = tested on: Mus musculus; assay: Compound was evaluated for toxicity by rotarod assay method after 30 minutes; C indicates no activity at 300 mg/kg.; format: organism-based; parameters: dose 300 mg/kg; conditions: in vivo, 0.5 h; outline: as §2
[11] = tested on: Mus musculus; assay: Compound was evaluated for anticonvulsant activity against subcutaneous pentylenetetrazole-induced convulsions after 4 hr; C indicates no activity at 300 mg/kg.; format: functional, organism-based; parameters: dose 300 mg/kg; outline: as §1
[12] = tested on: Mus musculus; assay: Compound was evaluated for toxicity by rotarod assay method after 4 hr; C indicates no activity at 300 mg/kg.; format: organism-based; parameters: dose 300 mg/kg; conditions: in vivo; outline: as §2
[13] = tested on: Mus musculus; assay: Compound was evaluated for anticonvulsant activity against subcutaneous pentylenetetrazole-induced convulsions after 30 minutes; C indicates no activity at 300 mg/kg.; format: functional, organism-based; parameters: dose 300 mg/kg; outline: as §1
[14] = tested on: Mus musculus; assay: Compound was evaluated for anticonvulsant activity against maximal electric shock (MES) induced convulsions after 4 hr at a dose of 300 mg/kg; format: functional
[15] = organism: Mus musculus; assay: Compound was evaluated for anticonvulsant activity against maximal electroshock seizures; format: functional
Outline: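 Male Carworth Farms number-one mice received the compound ip in 30% polyethylene glycol 400 before maximal electroshock testing, at several dose levels. The median effective dose (ED50) was obtained by the graphical method.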

[16] = tested on: Mus musculus; assay: Compound was evaluated for anticonvulsant activity against maximal electric shock (MES) induced convulsions after 30 minutes; C indicates no activity at 300 mg/kg.; format: functional, organism-based; parameters: dose 300 mg/kg
[17] = tested on: Mus musculus; assay: Compound was evaluated for anticonvulsant activity against subcutaneous pentylenetetrazole-induced convulsions after 30 minutes;C is inactive at 300 mg/kg.; format: functional, organism-based; parameters: dose 300 mg/kg; outline: as §1
[18] = tested on: Mus musculus; assay: Compound was evaluated for anticonvulsant activity against maximal electric shock (MES) induced convulsions after 4 hr; C is inactive at 300 mg/kg.; format: functional, organism-based; parameters: dose 300 mg/kg
[19] = tested on: Mus musculus; assay: Compound was evaluated for anticonvulsant activity against subcutaneous pentylenetetrazole-induced convulsions after 4 hr; C is inactive at 300 mg/kg.; format: functional, organism-based; parameters: dose 300 mg/kg; outline: as §1
[20] = tested on: Mus musculus; assay: Compound was evaluated for toxicity by rotarod assay method after 4 hr; C is inactive at 300 mg/kg.; format: organism-based; parameters: dose 300 mg/kg; conditions: in vivo; outline: as §2
[21] = tested on: Mus musculus; assay: Compound was evaluated for toxicity by rotarod assay method after 30 minutes;C is inactive at 300 mg/kg.; format: organism-based; parameters: dose 300 mg/kg; conditions: in vivo, 0.5 h; outline: as §2
[22] = tested on: Mus musculus; assay: Compound was evaluated for anticonvulsant activity against maximal electric shock (MES) induced convulsions after 30 minutes;C is inactive at 300 mg/kg.; format: functional, organism-based; parameters: dose 300 mg/kg

Structure (SMILES): CC(NCc1ccccc1N)c1ccccc1 (configuration not stated)
- Activity [1]: No activity at 30 mg/kg
- Toxicity [2]: 1
- Toxicity [3]: No activity at 30 mg/kg
- Activity [4]: No activity at 30 mg/kg
- Activity [5]: No activity at 30 mg/kg
- Activity [6]: 2

Structure (SMILES): CC(NC(=O)c1ccc(N)cc1)c1ccccc1 (configuration not stated)
- LD50 [7]: 718 mg/kg
- HD50 [8]: 461.76 mg/kg
- Protective index [9]: 9.5 and 4.1

Structure (SMILES): CN(C)c1ccc(C(=O)NCc2ccccc2)cc1
- Toxicity [10]: No activity at 300 mg/kg
- Activity [11]: No activity at 300 mg/kg
- Toxicity [12]: No activity at 300 mg/kg
- Activity [13]: No activity at 300 mg/kg
- Activity [14]: 2
- ED50 [15]: 233 mg/kg
- Activity [16]: No activity at 300 mg/kg

Structure (SMILES): CC(NC(=O)c1ccccc1)c1ccccc1 (configuration not stated)
- Activity [17]: No activity at 300 mg/kg
- Activity [18]: No activity at 300 mg/kg
- Activity [19]: No activity at 300 mg/kg
- Toxicity [20]: No activity at 300 mg/kg
- Toxicity [21]: No activity at 300 mg/kg
- Activity [22]: No activity at 300 mg/kg

Source: ChEMBL document CHEMBL1123783, “Synthesis and anticonvulsant activity of analogues of 4-amino-N-(1-phenylethyl)benzamide” (J Med Chem, 1987)
